Key:
[1] = tested on: Mycobacterium tuberculosis; test: Antitubercular activity against isoniazid-resistant Mycobacterium tuberculosis assessed as reduction of relative light unit at 1 ug/ml after 72 hrs by luciferase reporter phage assay relative to control; type: functional; set-up: scale not given: the % may be the effect or the level left
In short: (§1)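 Luciferase reporter phage assay. Luminescence (RLU) integrated for 10 s on a luminometer, in duplicate per sample and averaged. Percent RLU reduction calculated against untreated control. Run repeated if the control mean RLU was below 1000.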

[2] = tested on: Mycobacterium tuberculosis; test: Antitubercular activity against isoniazid-resistant Mycobacterium tuberculosis assessed as reduction of relative light unit at 2 ug/ml after 72 hrs by luciferase reporter phage assay relative to control; type: functional; set-up: scale not given: the % may be the effect or the level left; in short: as §1

O=C(N/N=C1\C2CCCC1[C@H](c1ccc(Cl)cc1)N[C@@H]2c1ccc(Cl)cc1)c1ccncc1
Activity [1]: 63.61%
Activity [2]: 73.28%

O=C(N/N=C1\C2CCCC1[C@H](c1ccccc1)N[C@@H]2c1ccccc1)c1ccncc1
Activity [1]: 69.6%
Activity [2]: 77.52%

Cc1ccc([C@H]2N[C@@H](c3ccc(C)cc3)C3CCCC2/C3=N\NC(=O)c2ccncc2)cc1
Activity [1]: 62.3%
Activity [2]: 71.07%

COc1ccc([C@H]2N[C@@H](c3ccc(OC)cc3)C3CCCC2/C3=N\NC(=O)c2ccncc2)cc1
Activity [1]: 67.07%
Activity [2]: 74.19%

O=C(N/N=C1\C2CCCC1[C@H](c1ccc(F)cc1)N[C@@H]2c1ccc(F)cc1)c1ccncc1
Activity [1]: 67.63%
Activity [2]: 75.08%

COc1cccc([C@H]2N[C@@H](c3cccc(OC)c3)C3CCCC2/C3=N\NC(=O)c2ccncc2)c1
Activity [1]: 69.18%
Activity [2]: 78.33%

O=C(N/N=C1\C2CCCC1[C@H](c1cccc(Cl)c1)N[C@@H]2c1cccc(Cl)c1)c1ccncc1
Activity [1]: 65.42%
Activity [2]: 75.83%

NNC(=O)c1ccncc1 [ISONIAZID]
Activity [1]: 89.65%
Activity [2]: 95.85%

Source: ChEMBL document CHEMBL1287649, “Synthesis and anti-tubercular and antimicrobial activities of some 2r,4c-diaryl-3-azabicyclo[3.3.1]nonan-9-one N-isonicotinoylhydrazone derivatives” (2010)
